Measured values reported in ChEMBL document CHEMBL1151985, “Cytotoxic and antiplasmodial xanthones from Pentadesma butyracea” (J Nat Prod, 2009).
In brackets after ≈: the same amount, converted by molar mass. Activity calls are given as the source filed them. The rule behind the calls is not given here.

Assays:
[1] = system: MCF7; test: Cytotoxicity against human MCF7 cells assessed as [3H]hypoxanthin incorporation after 24 to 72 hrs; assay type: functional, cell-based
In short: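 MCF-7 cells kept as for the parasite culture but with 5% fetal calf serum in place of 5% human serum. Seeded at 2 × 10^4 cells/well, then exposed to compound. Growth read by [3H]-hypoxanthine incorporation after 24 and 72 h incubation, run as for the P. falciparum assay: plates frozen and thawed, harvested on glass fibre filters, beta-counted. IC50 from linear least-squares regression. Doxorubicin as positive control.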

[2] = Ratio IC50 for human MCF7 cells to IC50 for chloroquine-resistant Plasmodium falciparum FcB1; assay type: functional
[3] = system: Plasmodium falciparum; test: Antiplasmodial activity […] against chloroquine-resistant Plasmodium falciparum FcB1 by [3H]hypoxanthine uptake; assay type: functional, organism-based; settings: FcB1/Columbia
In short: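 P. falciparum cultured continuously and synchronized by 5% D-sorbitol lysis. Parasites incubated with compound for 48 h, with [3H]-hypoxanthine added 24 h before freezing. Plates freeze-thawed, harvested onto glass fibre filters, and incorporation read by beta counting. IC50 from linear least-squares regression; chloroquine as positive control.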

SMILES | IC50 [1] | Ratio IC50 [2] | IC50 [3] | Activity [1]
CC(C)=CCc1c(O)c(CC=C(C)C)c2oc3c(O)ccc(O)c3c(=O)c2c1O [GARTANIN] | 1.2 µg/mL (≈ 3.03 µM) | 0.39 | 3.1 µg/mL (≈ 7.82 µM) | –
COc1c(O)cc2oc3cc(O)c(CC=C(C)C)c(O)c3c(=O)c2c1CC=C(C)C [MANGOSTIN] | 3.5 µg/mL (≈ 8.53 µM) | 1.21 | 2.9 µg/mL (≈ 7.07 µM) | –
CC(C)=CCc1c(O)cc2oc3c(CC=C(C)C)c(O)c4c(c3c(=O)c2c1O)CC(O)C(C)(C)O4 (centres undefined) | – | – | – | Active
COc1c(O)cc2oc3cc4c(c(O)c3c(=O)c2c1CC=C(C)C)C=CC(C)(C)O4 [MANGOSTANIN] | 3.9 µg/mL (≈ 9.55 µM) | <2.05 | > 1.9 µg/mL | –
CC(C)=CCc1c(O)cc2oc3c(CC=C(C)C)c(O)c4c(c3c(=O)c2c1O)C=CC(C)(C)O4 [TOVOPHYLLINE A] | 2.6 µg/mL (≈ 5.62 µM) | 0.93 | 2.8 µg/mL (≈ 6.05 µM) | –
COc1c(O)cc2oc3cc(O)cc(O)c3c(=O)c2c1CC=C(C)CCCC(C)(C)O [BUTYRAXANTHONE D] | 1.3 µg/mL (≈ 3.03 µM) | <0.13 | 10 µg/mL (≈ 23.3 µM) | –
CC(C)=CCc1c(O)c(O)c(CC=C(C)C)c2c(=O)c3c(O)c4c(cc3oc12)OC(C)(C)C=C4 [BUTYRAXANTHONE B] | 3.3 µg/mL (≈ 7.13 µM) | 1.22 | 2.7 µg/mL (≈ 5.84 µM) | –
CC(C)=CCc1c(O)cc2oc3c(CC=C(C)C)c(O)c(O)c(CC=C(C)C)c3c(=O)c2c1O [GARCINONE E] | 1.5 µg/mL (≈ 3.23 µM) | 0.54 | 2.8 µg/mL (≈ 6.03 µM) | –
COc1c(O)cc2oc3cc(O)c(C/C=C(\C)CCC=C(C)C)c(O)c3c(=O)c2c1CC=C(C)C [BUTYRAXANTHONE A] | 3.5 µg/mL (≈ 7.31 µM) | 1.17 | 3 µg/mL (≈ 6.27 µM) | –
COc1c(O)cc2oc3cc(O)cc(O)c3c(=O)c2c1C/C=C(\C)CCC=C(C)C [RUBRAXANTHONE] | 2.6 µg/mL (≈ 6.33 µM) | 0.76 | 3.4 µg/mL (≈ 8.28 µM) | –
CCN(CC)CCCC(C)Nc1ccnc2cc(Cl)ccc12 (centres undefined) [CHLOROQUINE] | > 100 µg/mL | – | – | –
